A selection: hits, their analogues and other compounds. The true share with any hit is near 3%.
Wnt act – Wnt/beta-catenin pathway activators, primary screen, cell-based, plate reader, single point; activation, % at 9.35 µM; 300,000 tested, 1.2% active; Wnt/beta-catenin reporter cell assay, activator; in the data active = activation above about 30%, passing the limit was not always enough; inconclusive = no clear call, values can overlap the other calls
Xi reactivation – activators of inactive X chromosome reactivation, primary screen, imaging, XiGFP fibroblasts, GFP high-content imaging, set 2; XiGFP mouse fibroblasts, % GFP-positive cells imaging, 3 d; cells co-treated with 5-aza-dC sensitizer; scaled so ellipticine positive control = 100%; activation, % at 7.58 µM; 360,000 tested, 0.055% active; AID 743238, 2013;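 active = mean normalized replicate activation at least 10% and every replicate at or above 10%; inconclusive = only one of the two criteria met; inactive = mean below 10% and not all replicates reach 10%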
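System: 68-5-11 XiGFP fibroblast line; Timing: 3 days compound exposure; Compound dosing: one concentration, pinned; Benchmarks: positive control ellipticine, 6 µM final; Buffer or medium: DMEM containing 5-aza-dC.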
NSD2 inh – NSD2 histone methyltransferase inhibitors, primary screen, biochemical, AlphaScreen, single concentration, set 2; NSD2 peptide methylation, 120 min; inhibition, % at 12.5 µM; 310,000 tested, 0.54% active; AID 743445, 2014; in the data active = inhibition above about 50%
Target sequence (O96028 whole entry, looked up): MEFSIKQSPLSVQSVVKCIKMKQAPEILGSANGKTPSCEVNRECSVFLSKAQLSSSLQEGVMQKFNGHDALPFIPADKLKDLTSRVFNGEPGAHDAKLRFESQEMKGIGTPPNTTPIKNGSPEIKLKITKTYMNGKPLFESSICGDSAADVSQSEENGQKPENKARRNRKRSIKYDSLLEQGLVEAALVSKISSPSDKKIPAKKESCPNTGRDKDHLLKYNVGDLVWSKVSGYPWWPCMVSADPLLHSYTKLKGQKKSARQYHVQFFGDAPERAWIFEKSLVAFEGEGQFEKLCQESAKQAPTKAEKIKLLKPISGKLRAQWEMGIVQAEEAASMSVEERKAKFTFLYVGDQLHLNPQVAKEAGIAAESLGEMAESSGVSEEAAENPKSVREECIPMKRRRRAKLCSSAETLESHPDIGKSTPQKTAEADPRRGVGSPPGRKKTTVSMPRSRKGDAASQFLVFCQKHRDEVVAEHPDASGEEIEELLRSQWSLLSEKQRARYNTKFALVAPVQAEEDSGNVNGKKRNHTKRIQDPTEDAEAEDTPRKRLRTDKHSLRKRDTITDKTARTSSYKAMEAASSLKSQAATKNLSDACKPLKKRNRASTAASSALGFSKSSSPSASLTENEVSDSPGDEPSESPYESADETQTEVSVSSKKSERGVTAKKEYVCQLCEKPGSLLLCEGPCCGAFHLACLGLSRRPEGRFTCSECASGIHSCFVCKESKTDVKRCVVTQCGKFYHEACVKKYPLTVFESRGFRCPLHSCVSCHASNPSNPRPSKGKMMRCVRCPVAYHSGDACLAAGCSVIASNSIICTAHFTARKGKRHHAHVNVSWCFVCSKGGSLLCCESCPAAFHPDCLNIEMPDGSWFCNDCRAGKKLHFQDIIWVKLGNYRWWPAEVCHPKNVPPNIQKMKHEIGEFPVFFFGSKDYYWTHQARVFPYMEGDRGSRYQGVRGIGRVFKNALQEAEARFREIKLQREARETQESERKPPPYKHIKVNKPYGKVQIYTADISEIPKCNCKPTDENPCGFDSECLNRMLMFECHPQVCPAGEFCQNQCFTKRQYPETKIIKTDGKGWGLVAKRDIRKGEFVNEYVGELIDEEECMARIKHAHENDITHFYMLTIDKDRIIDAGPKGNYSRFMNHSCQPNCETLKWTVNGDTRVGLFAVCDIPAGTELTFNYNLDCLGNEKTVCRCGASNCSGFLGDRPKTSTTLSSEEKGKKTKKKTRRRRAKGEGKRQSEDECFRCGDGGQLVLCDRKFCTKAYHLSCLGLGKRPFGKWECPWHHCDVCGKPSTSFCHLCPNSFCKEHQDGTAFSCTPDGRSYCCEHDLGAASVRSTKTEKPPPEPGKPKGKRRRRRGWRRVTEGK
esBAF inh – Bmi1 luciferase reporter increase in mESCs, primary screen, esBAF inhibitor project, mouse ES cells, Bmi1 luciferase knock-in, single point. 350,000 tested, 2% active. 24 h; 100% = twice the neutral-well signal. reporter increase, % at 12.5 µM. AID 602393, 2012; in the data active = activation above about 40%; inconclusive = no clear call, values can overlap the other calls;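 note: a rise in the Bmi1 reporter signal indicates esBAF inhibition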
MITF TRPM1 HTS – activators of MITF-driven TRPM1 promoter reporter, primary screen, cell-based, SK-MEL-5, luciferase, single point; 300,000 tested, 0.75% active; AID 588334, 2011; activation, % at 12.5 µM; SK-MEL-5 TRPM1-promoter luciferase, 24 h; % of positive control, neutral wells = 0;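 active = mean activation of at least 80% with every replicate also reaching 80%; inconclusive = mean reaches 80% but some replicate falls short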
CASP6 VEID inh – human caspase-6 inhibitors, primary screen, biochemical, VEID-R110 fluorescence, single point, set 2 | 350,000 tested, 0.53% active | inhibition, % at 12.5 µM | P55212 | purified caspase-6, Z-VEID-R110 cleavage fluorescence;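 active = mean inhibition across replicates at least about 35%, with every replicate also reaching that limit, limit read from the data; inconclusive = only one of the two criteria met; inactive = neither criterion met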
Large screens that a line does not name were inactive.

COc1ccccc1N(CC(=O)NCc1ccco1)S(=O)(=O)c1ccc(C)cc1	CASP6 VEID inh 50 (no result: NSD2 inh)
c1ccc(CSc2ccc(-c3ccc4c(c3)OCO4)nn2)cc1	Wnt act 35, MITF TRPM1 HTS 90 (no result: esBAF inh, CASP6 VEID inh)
Cc1ccc2nc(SCCCCOc3ccccc3)[nH]c2c1	none (no result: Wnt act, Xi reactivation, CASP6 VEID inh)
Cc1ccc(NCCN(C)C)c2c(=O)c3cc(O)ccc3sc12	none (no result: esBAF inh)
COc1ccc2nc3sc(C(=O)N4CCN(C)CC4)cc3cc2c1	none (no result: Wnt act, Xi reactivation, CASP6 VEID inh)
NC(=S)N/N=C/c1ccc(-c2ccccc2)o1	none (no result: esBAF inh)
C/C(=N\NC(=O)c1cccc(S(=O)(=O)Nc2cccc(Cl)c2)c1)c1cccs1	none
C[C@@H]1CN([C@@H](C)CO)C(=O)Cc2cc(NC(=O)NC3CCCCC3)ccc2O[C@H]1CN(C)CC1CC1	none (no result: Wnt act, NSD2 inh, MITF TRPM1 HTS)
Cc1csc(NC(=S)NC(=O)c2ccccc2)n1	esBAF inh inconclusive, MITF TRPM1 HTS 108.9
C[C@@H]1CN([C@H](C)CO)C(=O)c2cccc(NC(=O)Nc3ccc4c(c3)OCO4)c2O[C@H]1CN(C)S(=O)(=O)c1cccs1	esBAF inh 47 (no result: Wnt act, NSD2 inh, MITF TRPM1 HTS)
OCCNc1c2ccccc2nc2c(F)c(F)c(F)c(F)c12	Wnt act 251 (no result: esBAF inh, CASP6 VEID inh)
O=C(c1ccccn1)N1C[C@@H]2[C@H](c3ccccc31)[C@@H](CO)N2C(=O)Nc1ccccc1F	none (no result: Wnt act, NSD2 inh, MITF TRPM1 HTS)
O=C(C[C@@H]1C=C[C@@H](NC(=O)C2CCC2)[C@@H](CO)O1)NCc1ccncc1	none (no result: Wnt act, NSD2 inh, MITF TRPM1 HTS)
CO[C@@H]1CN(C)C(=O)c2ccc(NC(C)=O)cc2OC[C@@H](C)N(Cc2cccnc2)C[C@@H]1C	none (no result: Wnt act, NSD2 inh, MITF TRPM1 HTS, CASP6 VEID inh)
C/C(=N\NC(=O)c1ccc2c(c1)OCCO2)c1ccccc1	Wnt act 47 (no result: MITF TRPM1 HTS)
COc1cccc(C(=O)Nc2nc(-c3ccncc3)cs2)c1	none (no result: Wnt act, esBAF inh)
NC(=O)NC(=O)C(Nc1ccc(N2CCCCC2)cc1)c1ccccc1 (centres undefined)	esBAF inh 51
CC(=O)c1ccc(OCc2cc(C(=O)NC(C)c3cnn(C)c3)no2)cc1 (centres undefined)	none
CC(C)NC(=O)N(C)C[C@H]1Oc2ccc(NC(=O)Nc3ccc(C(F)(F)F)cc3)cc2C(=O)N([C@@H](C)CO)C[C@H]1C	none (no result: Wnt act, NSD2 inh, MITF TRPM1 HTS)
Cc1ncc(CO)c2c1Oc1nc(-c3ccccc3)nc(SCC(=O)N3CCCCC3)c1C2	none
O=C(Nc1ccc(Cl)cc1)c1ccc2c(=O)n3c(nc2c1)CCCCC3	esBAF inh 50.1 (no result: NSD2 inh, MITF TRPM1 HTS)
CC(C)(C)c1ccc(/C=C/C(=O)N2CCCCC2)cc1	Wnt act 33, esBAF inh 47, MITF TRPM1 HTS 101
CC(=O)Nc1ccc(-c2csc(NCc3ccco3)n2)cc1	MITF TRPM1 HTS 123 (no result: Wnt act, Xi reactivation, esBAF inh, CASP6 VEID inh)
CCc1ccc(/C=N/Nc2ncnc3nc[nH]c23)cc1	Wnt act 53
O=C(Nc1ccc(Cl)c(Cl)c1)N1CC=CCC1	esBAF inh 100 (no result: Wnt act, Xi reactivation, CASP6 VEID inh)
Cc1c(Cl)ccc2sc(NC(=O)C3CC3)nc12	esBAF inh 53.5 (no result: NSD2 inh, MITF TRPM1 HTS)
C[C@@H]1CCCCO[C@@H](CN(C)C(=O)c2ccccc2)[C@@H](C)CN([C@@H](C)CO)C(=O)c2cc(NC(=O)Nc3ccccc3)ccc2O1	none (no result: Wnt act, NSD2 inh, MITF TRPM1 HTS)
Cc1ccc(OCC(=O)O)c(-n2nc3ccccc3n2)c1	none (no result: Wnt act, Xi reactivation, CASP6 VEID inh)
Cc1cccc(NC(=S)Nc2cccc3ccccc23)c1	none
O=C(NC1CCCCC1)[C@@H]1[C@@H](CO)[C@@H]2Cn3c(ccc(-c4ccccc4)c3=O)[C@H]1N2	none (no result: Wnt act, NSD2 inh, esBAF inh, MITF TRPM1 HTS, CASP6 VEID inh)
O=C(Nc1nnc(SCc2ccc(F)cc2)s1)C1=COCCO1	esBAF inh 48
c1ccc(OCCSc2nc3ccccc3[nH]2)cc1	MITF TRPM1 HTS 88 (no result: Wnt act, Xi reactivation, esBAF inh, CASP6 VEID inh)
C#CCSc1ncc(-c2ccccc2)cn1	esBAF inh 73
CC1CCN(C(=O)COC(=O)c2ccc3c(c2)OCO3)CC1	esBAF inh 47.6
CCOc1cccc(OCCOc2ccccc2[N+](=O)[O-])c1	esBAF inh 80.3, MITF TRPM1 HTS inconclusive (no result: Wnt act, Xi reactivation, CASP6 VEID inh)
CCCN1C[C@@H](C)[C@@H](OC)CN(C)C(=O)c2cc(NC(=O)Nc3ccccc3F)ccc2OC[C@H]1C	none (no result: Wnt act, NSD2 inh, MITF TRPM1 HTS, CASP6 VEID inh)
CN1CC(=O)N2Cc3[nH]c4ccccc4c3C[C@H]2C1=O	CASP6 VEID inh 45 (no result: MITF TRPM1 HTS)
Cc1ccc2c(c1)COc1c3ccc(C(=O)NCCO)cc3nn1-2	Wnt act 52, esBAF inh 62, MITF TRPM1 HTS 102 (no result: NSD2 inh)
O=C(Nc1ccccc1C(F)(F)F)NC1(C(=O)N2CCOCC2)CCCCC1	CASP6 VEID inh 86 (no result: NSD2 inh)
COCC(=O)N1CC2(CCN(C(=O)CN3CCOCC3)CC2)c2c([nH]c3cc(OC)ccc23)[C@H]1CO	none (no result: Wnt act, NSD2 inh, esBAF inh, MITF TRPM1 HTS, CASP6 VEID inh)
C[C@@H]1CN([C@@H](C)CO)S(=O)(=O)c2ccc(/C=C/c3ccccc3)cc2O[C@H]1CN(C)Cc1cncnc1	none (no result: Wnt act, NSD2 inh, MITF TRPM1 HTS)
Fc1cccc(-c2nnn3c2nc(Cl)c2ccccc23)c1	Wnt act 40, esBAF inh inconclusive (no result: NSD2 inh)
Cc1[nH]ncc1Nc1ccccc1C(C)C	none (no result: NSD2 inh, MITF TRPM1 HTS)
Nc1ccc(-c2nc3ncccc3o2)c(Cl)c1	Wnt act 42.3, esBAF inh inconclusive
Cc1ccc(-c2cn3cccnc3n2)cc1	Wnt act inconclusive, MITF TRPM1 HTS 84
CCC(=O)NC(NC(=S)Nc1ccccc1Br)C(Cl)(Cl)Cl (centres undefined)	CASP6 VEID inh 59 (no result: NSD2 inh)
CCN(CC)C(=O)c1cc2c(=O)c3cc(Cl)ccc3oc2nc1C	esBAF inh 45
CSc1ccc(C=NNc2ccc(S(=O)(=O)Nc3ccccc3C(=O)O)cc2[N+](=O)[O-])cc1	CASP6 VEID inh 41
O=C(CCCN1C(=O)/C(=C\c2cccs2)SC1=S)Nc1ccc(C(=O)O)cc1	none
C[C@@H]1CN([C@@H](C)CO)C(=O)Cc2cc(NS(C)(=O)=O)ccc2O[C@H]1CN(C)C(=O)Nc1ccc2c(c1)OCO2	none (no result: Wnt act, NSD2 inh, MITF TRPM1 HTS)
c1ccc(-c2nccc(-c3ccc4c(c3)OCO4)n2)cc1	esBAF inh 51 (no result: NSD2 inh)
COc1ccc(CN(C)C[C@@H]2OCCCC[C@@H](C)Oc3ccc(NC(=O)Cc4ccccc4)cc3C(=O)N([C@H](C)CO)C[C@H]2C)cc1	none (no result: Wnt act, NSD2 inh, MITF TRPM1 HTS, CASP6 VEID inh)
O=C1CNC(=S)N1CCc1ccc(O)c(O)c1	Wnt act 50 (no result: esBAF inh, MITF TRPM1 HTS)
O=C(C[C@H]1C=C[C@@H](NC(=O)c2ccccn2)[C@@H](CO)O1)NCc1cc(F)cc(F)c1	none (no result: Wnt act, NSD2 inh, MITF TRPM1 HTS)
COc1ccc(C(C)NC(=O)c2ccc(Cl)cc2)cc1OC (centres undefined)	none (no result: esBAF inh, CASP6 VEID inh)
C=C(C)CNC(=O)CCc1nnc(Cc2cccc(C(F)(F)F)c2)o1	Wnt act 55.7 (no result: esBAF inh)

Screens as filed in PubChem.
